Experimental data from ChEMBL document CHEMBL1121870, “Potential radiosensitizing agents. 2. Synthesis and biological activity of derivatives of dinitroimidazole with oxiranes” (1981).
pEC50: −log10 of the molar value.

Legend:
Type in all cases: functional
[1] = Radiosensitizing effectivity evaluated as its ability to sensitize hypoxic Chinese hamster cells (V-79) towards ionizing radiation at 0.5 mM
Method in brief: (§1)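 Asynchronous V-79 monolayers in MEM with 15% fetal calf serum were exposed to drug at the maximum nontoxic level (1 mM or less). Cultures were made hypoxic by flushing with 95% N2/5% CO2 and irradiated at 400–3000 rad. Full survival curves were obtained, and the enhancement ratio was calculated as D0 of hypoxic controls divided by D0 of hypoxic drug-treated cells.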

[2] = system: Cricetinae gen. sp.; experiment: Concentration needed to achieve 50% kill of chinese hamster cells under oxygenated conditions on exposure for 2 hours; conditions: in Cricetulus griseus, read-out: ED50 (the source's name)
Method in brief: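 V-79 Chinese hamster monolayers in MEM with 15% fetal calf serum; ~200 cells plated, attached 2 h, then exposed to a range of drug concentrations for 2 h at 37 °C in air. Drug medium was replaced with fresh medium and cells incubated 6 days at 37 °C in 95% air/5% CO2. Colony formation was scored and the concentration giving 50% kill determined.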

[3] = Radiosensitizing effectivity evaluated as its ability to sensitize hypoxic Chinese hamster cells (V-79) towards ionizing radiation at 0.1 mM; method in brief: as §1
[4] = Radiosensitizing effectivity evaluated as its ability to sensitize hypoxic Chinese hamster cells (V-79) towards ionizing radiation at 1 mM; method in brief: as §1
[5] = Radiosensitizing effectivity evaluated as its ability to sensitize hypoxic Chinese hamster cells (V-79) towards ionizing radiation at 0.25 mM; method in brief: as §1

SMILES	Enhancement ratio [1]	pEC50 [2]	Enhancement ratio [3]	Enhancement ratio [4]	Enhancement ratio [5]
CC1Cn2c([N+](=O)[O-])cnc2O1 (centres undefined)	1.1	3.21			
CC1Cn2cc([N+](=O)[O-])nc2O1 (centres undefined)		2.82	1.2		
O=[N+]([O-])c1cn2c(n1)OC(CO)C2 (centres undefined)		2.55		1	
O=[N+]([O-])c1cn2c(n1)OC(CCl)C2 (centres undefined)		2.89	1.1		
COCC1Cn2cc([N+](=O)[O-])nc2O1 (centres undefined)		2.82	1.1		
COCC(O)Cn1cc([N+](=O)[O-])nc1[N+](=O)[O-] (centres undefined)	2.1	2.66	1.8		
O=[N+]([O-])c1cnc2n1CC(CCl)O2 (centres undefined)	1.1	3.21			
COCC1Cn2c([N+](=O)[O-])cnc2O1 (centres undefined)		3.17		1	
O=[N+]([O-])c1cnc2n1CCO2		3.00			1.6
